# Bioassay records as filed in PubChem.
# E-sel inducer: induces E-selectin expression in human endothelial cells | HUVEC E-selectin immunofluorescence imaging; normalized: neutral wells 0, TNF-alpha wells 100 | AID 686992 | hit rate 0.37% among 260,000 | P16581 | activation, % at 7.58 µM;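 active = mean E-selectin-positive cell signal at least 10% of the positive control, reached in at least 60% of replicates, without over 20% cell loss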
#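 System: HUVEC, human umbilical vein endothelial cells; quantity: 3,000 cells/well; buffer or medium: EGM-2 medium, gelatin-coated wells; dosing: single-point compound dose; detection: immunofluorescence imaging; evaluation: % PE-positive cells; benchmarks: TNF-alpha, DMSO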
# Ecoli rRNA inh: selective bacterial rRNA inhibition in E. coli. GFP signal change (wild-type ribosome), % (test concentration not listed). AID 720706. E. coli WT GFP vs humanized-ribosome RFP mutants, fluorescence, 24 h; hits give low values; DMSO median 0, no signal -100. hit rate 1.6% among 350,000;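 active = significant combined selectivity score with lowered wild-type GFP, culture density cut under 30%, mutant RFP and density less affected; inactive = any of these conditions unmet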
# SIRT5 inh: blocks human SIRT5 desuccinylation of peptide | Q9NXA8 | AID 652115 | Purified SirT5, succinyl-peptide AMC, trypsin-coupled fluorescence | hit rate 1.1% among 330,000 | inhibition, % at 15 µM; in the data active = inhibition above about 15%
# S100A4 MyoIIA: inhibitors of human S100A4 binding to myosin IIA peptide | P26447 | S100A4/TAMRA-MyoIIA peptide fluorescence polarization | inhibition, % at 10.7 µM | hit rate 0.14% among 360,000;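 active = mean inhibition of at least 70% across replicates, with every replicate also reaching that level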
#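 Material: S100A4 monomer (human). Medium: Calcium-containing HEPES buffer, pH 7.2. Probe or stimulus: labelled myosin peptide probe, 5 nM. Compound dosing: one concentration per compound. Timing: polarization read 5 min after assay mix addition, stable 5–60 min. Benchmarks: DMSO as neutral control, TFP as positive control.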
# ERAP1 HTS inh: ERAP1 (human) enzyme inhibition. Q9NZ08. recombinant ERAP1, Leu-AMC fluorescence, 60 min. inhibition, % at 10.7 µM. hit rate 0.15% among 340,000;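 active = mean replicate inhibition of at least 30%, or all replicates individually reaching that 30% level; inactive = mean below 30% and not every replicate reaching it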;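 note: 0% = neutral control wells and 100% = L-leucinethiol positive control wells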
# AF4-AF9 inh: blocks AF4 peptide binding to human AF9. P42568. AlphaScreen, biotin-AF4 peptide binding to FLAG-AF9. inhibition, % at 10 µM. hit rate 0.47% among 350,000;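 active = every replicate reaching a set inhibition limit, whatever the replicate mean, cut at about 25% in these data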;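 note: 0% = plate neutral control median and 100% = total signal loss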
# Target sequence (P42568 whole entry, looked up): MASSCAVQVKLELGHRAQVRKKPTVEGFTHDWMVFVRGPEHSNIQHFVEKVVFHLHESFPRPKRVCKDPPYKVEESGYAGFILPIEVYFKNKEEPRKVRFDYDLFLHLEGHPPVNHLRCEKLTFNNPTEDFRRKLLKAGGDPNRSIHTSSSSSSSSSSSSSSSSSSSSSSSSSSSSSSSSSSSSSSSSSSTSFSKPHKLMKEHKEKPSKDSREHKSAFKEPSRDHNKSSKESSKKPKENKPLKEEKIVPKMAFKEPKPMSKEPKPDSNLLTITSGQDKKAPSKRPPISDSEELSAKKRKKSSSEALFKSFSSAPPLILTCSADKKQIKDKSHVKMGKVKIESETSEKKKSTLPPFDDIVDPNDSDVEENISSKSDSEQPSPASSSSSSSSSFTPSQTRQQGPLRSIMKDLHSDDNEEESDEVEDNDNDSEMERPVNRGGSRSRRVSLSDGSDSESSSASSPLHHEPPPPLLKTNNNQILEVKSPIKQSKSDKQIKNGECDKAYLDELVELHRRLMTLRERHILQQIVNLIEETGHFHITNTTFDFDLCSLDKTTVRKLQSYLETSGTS
# The depositor's hits bear a star; x = not tested or not shown. Rows were chosen to be rich in hits. Some 3.4% of all compounds tested hit in one or more screens of this group.
SMILES,E-sel inducer,Ecoli rRNA inh,SIRT5 inh,S100A4 MyoIIA,ERAP1 HTS inh,AF4-AF9 inh
N/C(=N\OC(=O)C1CC1)c1ccc([N+](=O)[O-])s1,2,-55*,-4,1,5,-1
CC=Cc1ccc2n(c1=O)C[C@@H]1[C@@H](CO)[C@H](C(=O)N(C)C)N(CCC)[C@H]21 (mixture of isomers),-2,3,-3,7,4,-2
COc1ccc2c(c1)c(C(C)=O)c(C)n2-c1ccccc1OC,-3,-36*,-1,-2,5,x
O=C(c1cc(COc2ccc(F)cc2F)on1)N1CCCC(c2ccccc2)C1 (centres undefined),x,-22*,2,6,-2,-2
COc1ccc(C(=O)N2CC(c3ccccc3)CC2=O)cc1 (centres undefined),83*,16,x,4,x,1
O=C(Nc1ccc2c(c1)OCO2)N[C@@H]1CC[C@@H](CCNC(=O)C2CCOCC2)O[C@@H]1CO,0,1,-3,12,1,-1
CO[C@H]1CN(C)C(=O)c2cc(NC(=O)Nc3cccc(F)c3)ccc2OC[C@@H](C)N(C(=O)Nc2c(C)noc2C)C[C@@H]1C,0,1,4,-20,-2,1
CN(C)CC#Cc1ccc([C@@H]2[C@@H](CO)N3C(=O)CN(C(=O)c4cccc(F)c4)C[C@@H]23)cc1,0,3,22*,-43,-1,2
O=S(=O)(c1ccccc1)N1C[C@H]2[C@@H](c3ccccc31)[C@@H](CO)N2Cc1ccccc1,0,-49*,0,-4,1,-1
COc1ccc(S(=O)(=O)N(C)C[C@@H]2Oc3c(NC(=O)Nc4ccc(F)cc4)cccc3C(=O)N([C@H](C)CO)C[C@@H]2C)cc1,0,-4,-2,-12,1,6
CC(CN1CCCC1)OC(=O)c1ccc(F)cc1 (centres undefined),x,23,-5,-5,-2,-20
Cn1nnnc1Sc1ncnc2scc(-c3ccccc3C(F)(F)F)c12,-1,-18*,x,0,3,-14
CN1CCc2cccc3c2[C@@H]1Cc1ccc(O)c(O)c1-3,x,x,x,17,x,26*
COCC(=O)N(C)C[C@H]1Oc2ncc(-c3ccccc3C)cc2C(=O)N([C@@H](C)CO)C[C@H]1C,-1,8,-2,-6,-2,-3
O=C(c1ccccc1)N1CC2(C1)[C@H](c1ccccc1)[C@@H](CO)N2C(=O)CC1CC1,0,1,-2,-9,0,-2
CC(C)NC(=O)Nc1ccc2c(c1)C(=O)N([C@@H](C)CO)C[C@@H](C)[C@H](CN(C)Cc1ccc(C(F)(F)F)cc1)O2,38*,3,9,1,1,-1
CCCNC(=O)N1CC2(CN(C(=O)C3CC3)C2)c2c([nH]c3cc(OC)ccc23)[C@@H]1CO,0,5,-2,-9,0,2
COc1ccccc1OCC(=O)NCC1CCCN(C(=O)c2ccccc2C(C)=O)C1 (centres undefined),0,6,17*,-5,3,-1
CCOc1cc(CNc2ccc(OC)cc2)cc(Br)c1OCC(=O)NC(C)(C)C,x,-25*,x,1,-1,x
CS(=O)(=O)Nc1ccccc1C(=O)OCC(=O)N1CCC(c2ccccc2)=N1,x,-32*,-4,-1,-6,3
CCCNC(=O)C[C@H]1CC[C@@H]2[C@@H](COc3ccc(NC(=O)c4cccc(F)c4)cc3C(=O)N2C)O1,0,-1,-2,3,0,1
COc1ccc2c3c(n(C)c2c1)[C@@H](CO)N(C(=O)CN1CCOCC1)CC31CCN(C)CC1,x,7,x,x,x,x
CN(C)S(=O)(=O)c1cccc(-c2csc(=Nc3ccccc3)n2CCCN2CCOCC2)c1,x,-5,-4,-3,2,32*
CCOC(=O)c1c(-c2ccccc2)oc2ccc(OCC(O)CNCCN(C)C)cc12 (centres undefined),1,-55,-19,-9,7,34*
CO[C@@H]1CN(C)C(=O)c2cc(NC(C)=O)ccc2OC[C@H](C)N(Cc2cncnc2)C[C@H]1C,0,2,-1,76*,-1,-4
SMILES,E-sel inducer,Ecoli rRNA inh,SIRT5 inh,S100A4 MyoIIA,ERAP1 HTS inh,AF4-AF9 inh
CN1c2ccc(C3=CCCCC3)cc2[C@H]2[C@H](CCN2C(=O)C2CC2)[C@@H]1CO,x,x,20*,14,1,69*
COc1ccc([N+](=O)[O-])cc1NC(=O)CCN1CCN(C)CC1,x,12,0,3,-1,0
O=C(O)COc1ccccc1/C=N/NC(=O)Cc1ccccc1,0,-2,2,-3,10,1
NNC(=O)c1ccc(CSc2cccc3cccnc23)cc1,-2,-6,-1,-8,0,4
COc1ccc(C(CCN2CCCC(C)C2)c2c(OC)cc(OC)c3c(-c4ccccc4)cc(=O)oc23)cc1 (centres undefined),1,-1,x,-12,x,27*
CCOC(=O)c1cnc2ccc(C(=O)OC)cc2c1NCCN1CCOCC1,x,-27*,0,-4,5,8
C[C@H](CO)N1C[C@H](C)[C@@H](CN(C)C)Oc2ccc(NC(=O)CCC(F)(F)F)cc2C1=O,x,-2,-2,26,-3,-2
Brc1ccccc1CN1CCN(Cc2c[nH]c3ccccc23)CC1,0,-23*,-6,-6,x,14
COc1ccc2c3c([nH]c2c1)[C@H](CO)N(C(=O)NC(C)C)CC31CN(Cc2ccccc2)C1,0,-2,3,-33,-7,26*
CC1=NOC(=O)/C1=C\c1ccc(-c2ccc(Br)cc2)o1,-5,-10,-2,11,1,1
CN1C(=O)c2cc(NC(=O)C3CCCCC3)ccc2OC[C@H]2O[C@@H](CC(=O)NCc3ccccc3F)CC[C@@H]21,0,-3,-2,15,-2,-1
C=CCOc1c(Br)cc(C2C3=C(CCCC3=O)N(C)C3=C2C(=O)CCC3)cc1OCC,-1,-34*,-11,3,-85,-25
O=C(Nc1cccc(F)c1)N1CC(=O)N2[C@@H](CO)[C@H](c3ccc(-c4ccccc4)cc3)[C@@H]2C1,1,0,2,-1,3,2
